Consider six molecules from ChEMBL document CHEMBL3397022, “Absolute structures and bioactivities of euryspongins and eurydiene obtained from the marine sponge Euryspongia sp. collected at Iriomote Island” (Bioorg Med Chem, 2015).

As usually defined, the IC50 is the concentration that inhibits the measured activity by half. Lower therefore signals greater potency in that assay.

The target in test [1] is T1, Tyrosine-protein phosphatase non-receptor type 1 (Homo sapiens, UniProt P18031).
T1 sequence (P18031 whole entry): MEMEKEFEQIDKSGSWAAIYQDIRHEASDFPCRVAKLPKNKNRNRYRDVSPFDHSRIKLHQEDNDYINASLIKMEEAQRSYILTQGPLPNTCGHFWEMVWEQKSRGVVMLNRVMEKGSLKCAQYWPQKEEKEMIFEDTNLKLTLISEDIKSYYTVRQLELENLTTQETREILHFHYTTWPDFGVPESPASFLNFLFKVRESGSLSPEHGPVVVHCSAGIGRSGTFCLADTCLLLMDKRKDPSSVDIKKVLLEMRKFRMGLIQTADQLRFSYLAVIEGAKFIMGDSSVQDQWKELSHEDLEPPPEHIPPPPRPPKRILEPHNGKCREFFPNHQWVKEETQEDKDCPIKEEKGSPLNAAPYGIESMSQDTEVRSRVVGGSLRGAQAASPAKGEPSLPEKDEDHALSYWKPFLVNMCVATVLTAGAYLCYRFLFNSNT
Nature of the test: Inhibition of PTP1B (unknown origin) using pNPP as substrate incubated for 10 mins prior to substrate addition measured after 30 mins by microplate reader analysis.

A short description of test [2]: Cytotoxicity against human HuH7 cells […] by MTT assay. Conditions: Huh-7. The class given is cell-based. In a few lines: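 Huh-7 MTT assay: after sample treatment, MTT (5.0 mg/mL stock in saline) added for 90 min at 37 °C. Plate centrifuged at 300 × g for 5 min and supernatant removed. Cells solubilized in 0.040 N HCl in 2-propanol. Absorbance read at 590 nm; survival (%) calculated relative to untreated control.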

Test [3] is described as follows: Cytotoxicity against human HCT15 cells after 48 hrs by MTT assay. The test is classed as cell-based. To be noted: HCT-15, 48 h. Summed up:
(§1)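 Cells grown exponentially in RPMI-1640 with 10% FBS, penicillin and streptomycin at 37 °C, 5.0% CO2. Seeding: HCT-15 at 1.0 × 10^4 cells/well, Jurkat at 2.0 × 10^4 cells/well. Samples added in MeOH and incubated 48 h at 37 °C. MTT and lysis solution (40% DMF, 20% SDS, 2.0% acetic acid, 0.030% HCl) added, then shaken overnight at room temperature. Read at 570 nm.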
For orientation: Tetrazolium assays rely on reduction of a dye to a coloured formazan, in cell work by metabolically active cells.

The test system of test [4] is Jurkat. In words: Cytotoxicity against human Jurkat cells after 48 hrs by MTT assay. The test is classed as cell-based. Summed up:
as §1

Each structure is given as a SMILES string.

Take `CC1=C[C@@H]2CC(C)(C)[C@H]1C[C@@H](O)c1ccoc12`: the IC50 in test [1] is over 40 µM; in test [2] it was over 100 µM; in test [3] it was over 40 µM; in test [4], over 40 µM.

For `CC1=C[C@@H]2CC(C)(C)[C@H]1C[C@@H](O)C1=CC(=O)O[C@H]12`, the IC50 in test [1], in test [3] and in test [4] was over 40 µM each time.

On to `CO[C@@]12OC(=O)C=C1[C@H](O)C[C@H]1C(C)=C[C@@H]2CC1(C)C`, for which the half-inhibitory concentration (IC50) in test [1], in test [3] and in test [4] was over 35 µM each time.

For `C=C/C=C1/CO[C@]2(OC)CC[C@@H](O)[C@@H](O)[C@@H]12`, the IC50 in test [1], in test [3] and in test [4] was over 40 µM in each case.

As to `C=C/C=C(/CO)c1cc(O)ccc1O`, the IC50 in test [1], in test [3] and in test [4] was over 50 µM throughout.

`CC1=C[C@@H]2CC(C)(C)[C@H]1/C=C\c1ccoc12` [REL-DEHYDROEURYSPONGIN A]: the IC50 is over 100 µM in test [2], over 45 µM in test [3] and over 45 µM in test [4].
